# GSK3 alpha inh: human GSK-3 alpha kinase inhibition | P49840 | ADP-Glo luminescence, 60 min | inhibition, % at 10 µM | 320,000 tested, 0.1% active;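 active = more than half of replicates show inhibition above 20%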;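 also: GST-tagged GSK-3 alpha with peptide substrate and 25 µM ATP; 0% = DMSO neutral wells and 100% = GW8510 positive control wells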
# GSK3beta inhib: human GSK3beta kinase inhibition. P49841. GST-GSK3beta kinase, ADP-Glo luminescence, 60 min; stronger effect = lower value. activity score (negative = inhibition), % at 10 µM. 300,000 tested, 0.038% active. AID 2097;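 active = more than half of replicate wells score below -50%, meaning over 50% inhibition versus plate controls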;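 also: 0% = median DMSO wells and -100% = median GW8510 positive control wells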
#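 Test system – GST-tagged human GSK3beta kinase, cell-free · Incubation – 60 min enzyme reaction, room temperature · Signal – ADP-Glo luminescence · Also added – peptide substrate and ATP at 25 µM · Controls – DMSO neutral wells and GW8510 at 20 µM as positive · Buffer or medium – Tris/MgCl2 kinase buffer · Measure – Luminescence-derived activity versus plate DMSO and GW8510 wells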
# CDK5 p35 inh: inhibitors of human CDK5/p35 kinase; Recombinant CDK5/p35, ADP-Glo luminescence, 60 min; inhibition, % at 10 µM; Q00535+Q15078; 330,000 tested, 0.01% active;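 active = highest replicate inhibition of at least 50% and at least 75% of replicates reaching 50%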;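 also: plate controls were DMSO neutral control for no effect and GW8510 at 10 µM for full effect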
# Target sequence (Q00535 whole entry, looked up): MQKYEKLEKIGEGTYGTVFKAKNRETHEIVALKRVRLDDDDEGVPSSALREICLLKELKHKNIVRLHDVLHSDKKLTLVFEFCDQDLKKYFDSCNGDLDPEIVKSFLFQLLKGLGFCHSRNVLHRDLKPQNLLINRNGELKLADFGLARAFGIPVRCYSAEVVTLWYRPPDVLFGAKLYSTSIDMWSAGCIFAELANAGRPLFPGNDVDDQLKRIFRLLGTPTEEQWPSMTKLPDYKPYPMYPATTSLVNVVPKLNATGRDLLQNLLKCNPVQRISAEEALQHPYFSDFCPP
# Target sequence (Q15078 whole entry, looked up): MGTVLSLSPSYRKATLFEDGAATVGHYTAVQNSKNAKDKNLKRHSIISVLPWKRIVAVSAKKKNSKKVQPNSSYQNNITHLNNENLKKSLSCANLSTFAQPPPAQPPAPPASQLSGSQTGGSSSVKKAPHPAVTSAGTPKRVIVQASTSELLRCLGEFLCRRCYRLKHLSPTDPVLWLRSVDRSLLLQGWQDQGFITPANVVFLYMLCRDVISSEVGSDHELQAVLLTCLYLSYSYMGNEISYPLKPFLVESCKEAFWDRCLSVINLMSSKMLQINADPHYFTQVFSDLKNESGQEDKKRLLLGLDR
# STK33 kinase inh: human STK33 kinase inhibition | inhibition, % at 10 µM | purified STK33, MBP phosphorylation, ADP-Glo luminescence | AID 2661 | 320,000 tested, 0.073% active;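 active = inhibition at or above 25%, using the most active replicate where run in duplicate; inactive = inhibition below 25%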
# Dyrk1A ADPGlo: blocks rat Dyrk1A kinase activity. 310,000 tested, 0.43% active. ADP-Glo luminescence, NFATc1 peptide. inhibition, % at 12.5 µM. Q63470; in the data active = inhibition above about 50%;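 also: plate controls were vehicle with enzyme for no effect and no enzyme for full effect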
# ADP-Glo artifact: ADP-Glo luciferase interference, Dyrk1A counter-screen | shares compounds with Dyrk1A ADPGlo | ADP-Glo luciferase artifact assay, no Dyrk1A, luminescence | AC50, µM (highest dose often 12 µM), for the others: top-dose activity change, negative = inhibition | 1,300 tested, under 10 active | AID 588348;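 active = fitted half-maximal dose AC50 no more than ten times the top valid tested dose, with luminescence dropping as dose rises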
# Active calls of the source: *; . = not tested or not shown. The entries come from a sample that favours hits as a whole.
SMILES,GSK3 alpha inh,GSK3beta inhib,CDK5 p35 inh,STK33 kinase inh,Dyrk1A ADPGlo,ADP-Glo artifact
Cc1ccc(S(=O)(=O)/N=C2\C=C(Nc3cccc(C(=O)O)c3)C(=O)c3ccccc32)cc1,4.4,-2.1,2.9,8.3,50.8*,8.1%
Cc1c(C(C)C[C@H](C)O)oc(=O)c2c1Oc1c(C)c(C(C)C[C@H](C)O)oc(=O)c1C2 (stereo partly specified),-0.6,.,-0.5,1.1,0.9,.
O=C1NC(=O)C2(CCCC2c2ccccc2)N1 (stereo unspecified),.,.,0.3,.,.,.
CCC(C)CCN1C(Nc2ccccc2)=NC[C@@H]1Cc1ccccc1 (stereo partly specified),-2.6,1.4,0.4,-0.9,57.0*,8.7%
NS(=O)(=O)c1ccc(Nc2nc(-c3ccc(F)cc3)cs2)cc1,13.1,-8.2,1.3,2.4,21.3,.
Cc1nc2c(ncn2-c2ccccc2)c(=O)n1NC(=O)CN1CCCCC1,-3.0,3.5,0.5,-2.6,-9.2,.
O=C(Cn1c(-c2cncs2)nc2ccccc21)NCc1ccccc1,0.2,-2.7,1.2,-0.8,60.2*,9.8%
CCOC(=O)c1c(C)[nH]c(C(=O)COC(=O)c2ccco2)c1C,1.4,.,2.6,1.1,0.2,.
O=C(c1ccc2c3n(nc2c1)-c1ccccc1CO3)N1CCOCC1,50.9*,-22.8,42.4,43.0*,58.6*,9.04µM*
Nc1c(O)ccc2c1C(=O)c1ccccc1C2=O,30.5,-13.5,.,35.5*,.,.
Cc1cc(C)c(S(=O)(=O)NNC(=O)C2CCN(Cc3ccccc3)CC2)c(C)c1,-3.2,2.4,-0.4,-1.8,-6.6,.
CC(=O)Nc1cccc(-c2nn[nH]n2)c1,7.4,1.7,0.4,0.0,41.9,.

# From PubChem
